Measured values taken from ChEMBL document CHEMBL1156201, “2-MeS-beta,gamma-CCl2-ATP is a potent agent for reducing intraocular pressure” (J Med Chem, 2010).
Activity calls are given as the source filed them. The calls are words filed in the database; no cut-off is given here.

How the values were obtained:
[1] = Chemical stability assessed as enzymatic stability at 100 uM after 20 mins in presence of human NTPDase8; type: physicochemical
Summary of the method: (§1)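 Crude extracts of COS-7 cells transiently transfected with the NTPDase. Extract preincubated 3 min at 37 °C in Tris-Ringer buffer, pH 7.4. Substrate added at 100 μM final; reaction stopped at 20 min with malachite green. Released Pi read at 630 nm. Activity of untransfected-cell extract subtracted.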

[2] = Association constant pKa of the compound; type: physicochemical
[3] = Chemical stability assessed as enzymatic stability at 100 uM after 20 mins in presence of human NTPDase2; type: physicochemical; summary of the method: as §1
[4] = Chemical stability assessed as enzymatic stability at 100 uM after 20 mins in presence of human NTPDase1; type: physicochemical; summary of the method: as §1
Oryctolagus cuniculus [5] = species: Oryctolagus cuniculus; experiment: Antihypertensive activity in New Zealand rabbit assessed as reduction in intraocular pressure at 100 uM after 8 hrs relative to control; type: functional
Summary of the method: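 Male New Zealand white rabbits (2.5 ± 0.5 kg). 100 μM, 10 μL applied unilaterally to the cornea; contralateral eye got the same volume of saline (0.9% NaCl). IOP read by rebound tonometer without anesthetic, twice before dosing, then followed up to 8 h. Blinded design. Mean ± SEM of 8–10 independent experiments.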

[6] = Chemical stability assessed as enzymatic stability at 100 uM after 20 mins in presence of human NPP3; type: physicochemical
Summary of the method: (§2)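 Human NPP1 or NPP3 extract was preincubated 3 min at 37 °C in 1 mM CaCl2, 140 mM NaCl, 5 mM KCl, 50 mM Tris pH 8.5. Nucleotide was added at 100 μM final. After 20 min the reaction was quenched into ice-cold 1 M perchloric acid and neutralised with KOH. Degradation was read by reverse-phase HPLC (TBA/EDTA/phosphate, pH 7.0).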

P2Y purinoceptor 1 = P2Y purinoceptor 1 (Meleagris gallopavo, UniProt P49652); experiment: Agonist activity at turkey P2Y1 receptor expressed in human […] receptor assessed as induction of intracellular calcium mobilization; type: functional, cell-based
[7] = Chemical stability assessed as enzymatic stability at 100 uM after 20 mins in presence of human NPP1; type: physicochemical; summary of the method: as §2
Serum = experiment: Half life in human serum; type: ADME, cell-free
Summary of the method: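 Serum came from healthy volunteers' blood, held 12 h at 4 °C, centrifuged and stored at −80 °C. Nucleotide (4.5 μL of 40 mM stock) was incubated with 180 μL serum plus 540 μL RPMI-1640 at 37 °C for up to 24 h, sampled at 0.5–12 h intervals. Samples were heat-stopped at 80 °C, cleaned up by extraction and anion-exchange, then analysed by HPLC. Hydrolysis rate came from peak-area change over time.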

[8] = Chemical stability assessed as enzymatic stability at 100 uM after 20 mins in presence of human NTPDase3; type: physicochemical; summary of the method: as §1
[9] = Chemical stability assessed as half life of hydrolysis at pH 1.4; type: physicochemical; settings: buffer
Summary of the method: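 Analogue (1.5 mg) in 0.2 M HCl/KCl buffer (0.8 mL), adjusted to pH 1.4, held at 37 °C for 1–31 days. Sampled at 1–24 h intervals and analysed by reverse-phase HPLC. Half-life derived from peak integration over time.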

Oryctolagus cuniculus [10] = species: Oryctolagus cuniculus; experiment: Antihypertensive activity in New Zealand rabbit assessed as reduction in intraocular pressure at 1 nM to 100 uM after 8 hrs relative to control; type: functional, Eye
Summary of the method: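 Male New Zealand white rabbits (2.5 ± 0.5 kg). 10 μL of 1 nM–100 μM solution instilled unilaterally on the cornea; contralateral eye got saline (0.9% NaCl, vehicle). IOP read by rebound tonometer without anesthetic, twice before dosing. Maximal response at each dose was plotted against concentration and fitted for pD2; EC50 taken as antilog of −pD2. One dose per animal per day, washout ≥2 days. Experimenter blinded.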

Chain of P2Y purinoceptor 1 (P49652 whole entry): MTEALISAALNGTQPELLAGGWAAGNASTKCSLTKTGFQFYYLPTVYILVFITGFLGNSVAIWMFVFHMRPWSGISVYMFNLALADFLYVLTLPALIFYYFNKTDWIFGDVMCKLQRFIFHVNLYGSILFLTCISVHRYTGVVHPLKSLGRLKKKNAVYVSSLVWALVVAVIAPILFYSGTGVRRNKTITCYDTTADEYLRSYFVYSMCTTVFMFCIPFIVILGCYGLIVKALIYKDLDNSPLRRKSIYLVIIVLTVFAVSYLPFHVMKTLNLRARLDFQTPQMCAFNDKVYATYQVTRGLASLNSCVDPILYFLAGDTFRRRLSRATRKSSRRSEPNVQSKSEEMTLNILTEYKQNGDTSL

SMILES | Activity [1] [%] | pKa [2] | Activity [3] [%] | Activity [4] [%] | Activity (Oryctolagus cuniculus [5]; Eye) | Activity [6] [%] | EC50 (P2Y purinoceptor 1; read-out: EC50) [nM] | Activity [7] [%] | also measured
CSc1nc(N)c2ncn([C@@H]3O[C@H](COP(=O)(O)OP(=O)(O)C(F)(F)P(=O)(O)O)[C@@H](O)[C@H]3O)c2n1 | 5.2 | 7 | 1.1 | 2.6 | inactive | 0.5 | 760 | 6.2 | t1/2 (Serum): 12.4 h; Activity [8]: 2.6%
BP(=O)(OC[C@H]1O[C@@H](n2cnc3c(N)nc(SC)nc32)[C@H](O)[C@@H]1O)OP(=O)(O)CP(=O)(O)O (stereo not given in full) |  | 8.4 |  |  |  |  |  |  | half-life [9]: 14.5 h
BP(=O)(OC[C@H]1O[C@@H](n2cnc3c(N)nc(SC)nc32)[C@H](O)[C@@H]1O)OP(=O)(O)C(F)(F)P(=O)(O)O (stereo in doubt; 10B) |  |  | 0.9 | 0.4 |  | 3.2 | 2130 | 3.4 | 
CSc1nc(N)c2ncn([C@@H]3O[C@H](COP(=O)(O)OP(=O)(O)C(Cl)(Cl)P(=O)(O)O)[C@@H](O)[C@H]3O)c2n1 |  | 7 | 0.5 | 0.5 |  | 1.9 | 9540 | 5.8 | Activity (Oryctolagus cuniculus [5]): 32%
CSc1nc(N)c2ncn([C@@H]3O[C@H](COP(=O)(O)C(F)(F)P(=O)(O)O)[C@@H](O)[C@H]3O)c2n1 | 0.1 | 7 | 2.4 | 1.3 | Active |  | 980 | 3.9 | pD2 (Oryctolagus cuniculus [10]): 5.1
BP(=O)(OC[C@H]1O[C@@H](n2cnc3c(N)nc(SC)nc32)[C@H](O)[C@@H]1O)OP(=O)(O)C(F)(F)P(=O)(O)O (stereo in doubt; 10A) | 1.7 | 7 | 1.8 | 1 |  | 10 |  | 4 | EC50 (P2Y purinoceptor 1): Not Active; Activity [8]: 4.4%
BP(=O)(OC[C@H]1O[C@@H](n2cnc3c(N)ncnc32)[C@H](O)[C@@H]1O)OP(=O)(O)C(Cl)(Cl)P(=O)(O)O (stereo in doubt; 11A) [listing 1 of 2 here] | 4.4 | 7 | 1.3 | 5.5 |  |  |  | 5.3 | EC50 (P2Y purinoceptor 1): Not Active; Activity [8]: 2.6%
BP(=O)(OC[C@H]1O[C@@H](n2cnc3c(N)nc(SC)nc32)[C@H](O)[C@@H]1O)OP(=O)(O)C(Cl)(Cl)P(=O)(O)O (stereo in doubt; 12A) [listing 1 of 2 here] |  | 7 | 1.5 | 0.7 |  | 5 | 570 | 0.7 | Activity [8]: 0.3%
CSc1nc(N)c2ncn([C@@H]3O[C@H](COP(=O)(O)C(Cl)(Cl)P(=O)(O)O)[C@@H](O)[C@H]3O)c2n1 |  | 7 | 1.7 |  | Active | 1.8 | 3100 | 3.3 | pD2 (Oryctolagus cuniculus [10]): 4.5
BP(=O)(OC[C@H]1O[C@@H](n2cnc3c(N)ncnc32)[C@H](O)[C@@H]1O)OP(=O)(O)CP(=O)(O)O (stereo not given in full) |  | 8.4 |  |  |  |  |  |  | half-life [9]: 19 h
BP(=O)(OC[C@H]1O[C@@H](n2cnc3c(N)ncnc32)[C@H](O)[C@@H]1O)OP(=O)(O)C(Cl)(Cl)P(=O)(O)O (stereo in doubt; 11A) [listing 2 of 2 here] |  |  |  |  | inactive |  |  |  | 
BP(=O)(OC[C@H]1O[C@@H](n2cnc3c(N)nc(SC)nc32)[C@H](O)[C@@H]1O)OP(=O)(O)C(Cl)(Cl)P(=O)(O)O (stereo in doubt; 12B) [listing 1 of 2 here] |  |  |  |  | Active |  |  |  | 
BP(=O)(OC[C@H]1O[C@@H](n2cnc3c(N)nc(SC)nc32)[C@H](O)[C@@H]1O)OP(=O)(O)C(Cl)(Cl)P(=O)(O)O (stereo in doubt; 12A) [listing 2 of 2 here] |  |  |  |  | Active |  |  |  | 
BP(=O)(OC[C@H]1O[C@@H](n2cnc3c(N)nc(SC)nc32)[C@H](O)[C@@H]1O)OP(=O)(O)C(Cl)(Cl)P(=O)(O)O (stereo in doubt; 12B) [listing 2 of 2 here] | 1.8 |  |  |  |  |  | 1200 | 4 | 
BP(=O)(OC[C@H]1O[C@@H](n2cnc3c(N)ncnc32)[C@H](O)[C@@H]1O)OP(=O)(O)C(Cl)(Cl)P(=O)(O)O (stereo in doubt; 11B) [listing 1 of 2 here] | 4 |  | 1.4 | 3.2 |  |  |  | 3.3 | EC50 (P2Y purinoceptor 1): Not Active; Activity [8]: 3.1%
Nc1ncnc2c1ncn2[C@@H]1O[C@H](COP(=O)(O)OP(=O)(O)OP(=O)(O)O)[C@@H](O)[C@H]1O [ADENOSINE TRIPHOSPHATE] |  |  |  |  |  |  |  |  | t1/2 (Serum): 4.9 h
BP(=O)(OC[C@H]1O[C@@H](n2cnc3c(N)ncnc32)[C@H](O)[C@@H]1O)OP(=O)(O)C(Cl)(Cl)P(=O)(O)O (stereo in doubt; 11B) [listing 2 of 2 here] |  |  |  |  | Active |  |  |  | 
CSc1nc(N)c2ncn([C@@H]3O[C@H](COP(=O)(O)OP(=O)(O)CP(=O)(O)O)[C@@H](O)[C@H]3O)c2n1 |  |  |  |  |  |  |  |  | t1/2 [9]: 65 h; pD2 (Oryctolagus cuniculus [10]): 4.5; Activity (Oryctolagus cuniculus [5]): 32%
